The text below walks through data of ChEMBL document CHEMBL1123037, “Anticonvulsant activity of some 4-aminobenzanilides” (J Med Chem, 1985).

A short description of data set [1]: Toxic dose was determined by the rotarod test in mice activity value ranges from 153.02-189.96. The format is toxicity, organism-based. The conditions noted are these: mouse, in vivo. For orientation: Falling from the rotarod earlier than controls is read as motor impairment.
Data set [2] is described as follows: Protective index as the ratio of TD50 value against MES to that of ED50 value against MES. The conditions noted are these: read-out: PI. In kind it is ADME. The essentials:
(§1)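 Protective index = rotorod TD50 divided by ED50 (MES or scMet), both from ip dosing in male Carworth Farms number-one mice, medians obtained graphically.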

The test system of data set [3] is Mus musculus. The data set is described as follows: Effective dose was evaluated for its anticonvulsant activity against subcutaneous induced metrazole convulsions in mice; activity value ranges from 38.83-46.00. In kind it is functional. To be noted: sc.
Data set [4] can be described thus: Protective index as the ratio of TD50 value against scMET to that of ED50 value against scMET. The format is ADME. To be noted: read-out: PI. The essentials: as §1
For data set [5], the species on record is Mus musculus. The data set is described as follows: Effective dose evaluated against maximal electric seizures (MES) or convulsions in mice; activity value ranges from 246.97-337.89. In kind it is functional.
The subject of data set [6] is Mus musculus. The experiment in a line: Effective dose was evaluated for its anticonvulsant activity against subcutaneous induced metrazole convulsions in mice; activity value ranges from 122.64-177.02. The format is functional. The conditions noted are these: sc.
Data set [7] can be described thus: Toxic dose was determined by the rotarod test in mice; activity value ranges from 556.77-815.69. In kind it is toxicity, organism-based. The conditions noted are these: mouse, in vivo.
Data set [8] has as its system Mus musculus. The data set is described as follows: Toxicity tested by rotarod test for neurologic deficit at interval of 30 min when 600 mg/kg was administered intraperitoneally; shows activity. In kind it is organism-based. Details: dose 600 mg/kg, route intraperitoneal. The conditions noted are these: in vivo, ip, 0.5 h. In short, it runs like this: (§2)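 Male Carworth Farms number-one mice dosed ip with compound in 30% polyethylene glycol 400. Each mouse was placed on a 1-in.-diameter knurled plastic rod rotating at 6 rpm. Neurologic toxicity was scored as failure to stay on the rod for 1 min. Screening doses were 30, 100, 300 and sometimes 600 mg/kg, tested at 30 min and 4 h. TD50 was read by the graphical method.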

The species named for data set [9] is Mus musculus. The experiment in a line: Effective dose evaluated against maximal electric seizures (MES) or convulsions in mice; activity value ranges from 56.16-105.53. The format is functional.
Data set [10] has as its system Mus musculus. The experiment in a line: Toxicity tested by rotarod test for neurologic deficit at interval of 4 hr when 600 mg/kg was administered intraperitoneally; no activity. The format is organism-based. On the set-up: dose 600 mg/kg, route intraperitoneal. The conditions noted are these: in vivo, ip. In short, it runs like this:
as §2

The species named for data set [11] is Mus musculus. The experiment in a line: Effective dose evaluated against maximal electric seizures (MES) or convulsions in mice; activity value ranges from 12.50-31.75. In kind it is functional.
Data set [12] deals with Mus musculus. The data set is described as follows: Toxicity tested by rotarod test for neurologic deficit at interval of 30 min when 100 mg/kg was administered intraperitoneally; shows activity. The conditions noted are these: in vivo, ip, 0.5 h. Details: dose 100 mg/kg, route intraperitoneal. In kind it is organism-based. In short, it runs like this: as §2
For data set [13], the system named is Mus musculus. The experiment in a line: Toxicity tested by rotarod test for neurologic deficit at interval of 4 hr when administered intraperitoneally; LD50 < 600 mg/kg. The format is organism-based. Details: dose 600 mg/kg, route intraperitoneal. The conditions noted are these: in vivo, ip.
Data set [14] is described as follows: Toxic dose was determined by the rotarod test in mice; activity value ranges from 88.85-119.90. In kind it is toxicity, organism-based. The conditions noted are these: mouse, in vivo.
The test system of data set [15] is Mus musculus. The data set is described as follows: Toxicity tested by rotarod test for neurologic deficit at interval of 4 hr when 600 mg/kg was administered intraperitoneally; shows activity. The format is organism-based. Details: dose 600 mg/kg, route intraperitoneal. To be noted: in vivo, ip. The essentials: as §2
For data set [16], the system named is Mus musculus. The data set is described as follows: Toxicity tested by rotarod test for neurologic deficit at interval of 30 min when 600 mg/kg was administered intraperitoneally; no activity. The format is organism-based. Details: dose 600 mg/kg, route intraperitoneal. To be noted: in vivo, ip, 0.5 h. The essentials:
as §2

Data set [17] is described as follows: Toxic dose was determined by the rotarod test in mice; activity value ranges from 98.01-127.65. In kind it is toxicity, organism-based. The conditions noted are these: mouse, in vivo.
Data set [18] concerns Mus musculus. The data set is described as follows: Toxicity tested by rotarod test for neurologic deficit at interval of 4 hr when 300 mg/kg was administered intraperitoneally; shows activity. In kind it is organism-based. Details: dose 300 mg/kg, route intraperitoneal. The conditions noted are these: in vivo, ip. The essentials:
as §2

Data set [19] concerns Mus musculus. The experiment in a line: Toxicity tested by rotarod test for neurologic deficit at interval of 4 hr when 100 mg/kg was administered intraperitoneally; shows activity. On the set-up: dose 100 mg/kg, route intraperitoneal. The format is organism-based. To be noted: in vivo, ip. In short, it runs like this: as §2
Data set [20] is described as follows: Toxic dose was determined by the rotarod test in mice; activity value ranges from 40.62-57.10. The format is toxicity, organism-based. To be noted: mouse, in vivo.
Data set [21] relates to Mus musculus. The experiment in a line: Toxicity tested by rotarod test for neurologic deficit at interval of 30 min when 30 mg/kg was administered intraperitoneally; shows activity. On the set-up: dose 30 mg/kg, route intraperitoneal. To be noted: in vivo, ip, 0.5 h. In kind it is organism-based. In short, it runs like this:
as §2

The species entered for data set [22] is Mus musculus. The data set is described as follows: Effective dose evaluated against maximal electric seizures (MES) or convulsions in mice; activity value ranges from 14.70-19.13. The format is functional.
The test system of data set [23] is Mus musculus. The experiment in a line: Toxicity tested by rotarod test for neurologic deficit at interval of 30 min when 300 mg/kg was administered intraperitoneally; shows activity. The conditions noted are these: in vivo, ip, 0.5 h. The format is organism-based. Details: dose 300 mg/kg, route intraperitoneal. The essentials: as §2
A short description of data set [24]: Toxic dose was determined by the rotarod test in mice; activity value ranges from 130.89-161.13. The format is toxicity, organism-based. The conditions noted are these: mouse, in vivo.
The species entered for data set [25] is Mus musculus. The experiment in a line: Effective dose evaluated against maximal electric seizures (MES) or convulsions in mice; activity value ranges from 39.77-53.41. In kind it is functional.
Data set [26] in a line: Toxic dose was determined by the rotarod test in mice; activity value ranges from 156.61-251.07. In kind it is toxicity, organism-based. The conditions noted are these: mouse, in vivo.
Data set [27] is filed under the species Mus musculus. The data set is described as follows: Effective dose evaluated against maximal electric seizures (MES) or convulsions in mice; activity value ranges from 38.02-50.30. In kind it is functional.
The subject of data set [28] is Mus musculus. The experiment in a line: Anticonvulsant activity of 600 mg/kg of compound against subcutaneous induced metrazole convulsions at interval of 4 hr administered intraperitoneally in mice; compound does not show activity. The format is functional, organism-based. Details: dose 600 mg/kg.
For data set [29], the system named is Mus musculus. The experiment in a line: Anticonvulsant activity of 600 mg/kg after 4 hr of intraperitoneal administration in mice against maximum electroshock seizures (MES); compound shows activity. In kind it is functional, organism-based. Details: dose 600 mg/kg.
The test system of data set [30] is Mus musculus. The data set is described as follows: Anticonvulsant activity of 600 mg/kg of compound against subcutaneous induced metrazole convulsions at interval of 30 min administered intraperitoneally in mice; compound shows activity. The format is functional, organism-based. On the set-up: dose 600 mg/kg.
Data set [31] has as its system Mus musculus. The experiment in a line: Anticonvulsant activity of 300 mg/kg after 30 min. of intraperitoneal administration in mice against maximum electroshock seizures (MES); compound shows activity. In kind it is functional, organism-based. Details: dose 300 mg/kg.
Data set [32] is filed under the species Mus musculus. The data set is described as follows: Effective dose evaluated against maximal electric seizures (MES) or convulsions in mice;activity value ranges from 66.58-109.74. The format is functional.
Data set [33] is described as follows: Toxic dose was determined by the rotarod test in mice. The format is toxicity, organism-based. The conditions noted are these: mouse, in vivo.
The species named for data set [34] is Mus musculus. The data set is described as follows: Effective dose evaluated against maximal electric seizures (MES) or convulsions in mice; activity value ranges from 2.18-3.07. The format is functional.

As to `CC(NC(=O)c1ccc(N)cc1)c1ccccc1` (centres undefined), the TD50 in data set [1] was determined as 171 mg/kg. For the same compound, the selectivity ratio came out at 9.5 in data set [2] and 4.1 in [4]. The median effective dose (ED50) with Mus musculus [3] came out at 41.8 mg/kg.

For `CCCC(CCC)C(=O)O` [VALPROIC ACID], the ED50 amounted to 272 mg/kg in the data set listed under Mus musculus [5] and 149 mg/kg with Mus musculus [6].

On to `CC(C)c1ccccc1NC(=O)c1ccc(N)cc1`, for which the selectivity ratio in data set [2] came to 8.7. The compound further displayed a TD50 in [7] of 709 mg/kg. For the same compound, the Toxicity result in the data set with Mus musculus [8] and in the data set on Mus musculus [10] was “No activity” each time. This compound also had a 50% effective dose (ED50) in the data set filed under Mus musculus [9] of 81.5 mg/kg.

In the case of `Cc1cccc(NC(=O)c2ccc(N)cc2)c1C`, the selectivity ratio in [2] was 4.11. The compound further registered an ED50 in the data set listed under Mus musculus [11] of 25.2 mg/kg. Besides, the Toxicity entry in the data set on Mus musculus [12] and in the data set with Mus musculus [13] was “LD50 < 600 mg/kg” in each case. For the same compound, in [14], the TD50 was determined as 104 mg/kg.

On to `Cc1ccc(NC(=O)c2ccc(N)cc2)cc1`, for which the Toxicity result in the data set on Mus musculus [15] and with Mus musculus [12] was “Activity” each time.

In the case of `Cc1cc(C)cc(NC(=O)c2ccc(N)cc2)c1`, the Toxicity result in the data set on Mus musculus [16] and in the data set on Mus musculus [10] was “No activity” in each case.

In data set [17], `Nc1ccc(C(=O)Nc2ccccc2)cc1` displayed a TD50 of 111 mg/kg. The selectivity ratio turned out to be 2.2 in data set [2] and 1.88 in data set [4]. The Toxicity entry in the data set with Mus musculus [18] and with Mus musculus [12] was “Activity” throughout.

Take `CCc1cccc(C(C)C)c1NC(=O)c1ccc(N)cc1`: the Toxicity result in the data set on Mus musculus [19] and with Mus musculus [21] was “Activity” in each case. Moreover, the selectivity ratio in data set [2] turned out to be 2.95. In addition, the TD50 in [20] stood at 49.1 mg/kg. Moreover, the ED50 in the data set filed under Mus musculus [22] is 16.7 mg/kg.

Consider `Cc1cccc(NC(=O)c2ccc(N)cc2)c1`, for which the Toxicity result in the data set with Mus musculus [15] and in the data set with Mus musculus [23] was “Activity” throughout. Moreover, the selectivity ratio was determined as 3.03 in [2] and 1.62 in data set [4]. Further, in data set [24], the TD50 came out at 143 mg/kg. Further, the ED50 in the data set listed under Mus musculus [25] is 47 mg/kg.

With `Cc1ccccc1NC(=O)c1ccc(N)cc1`, the Toxicity entry in the data set on Mus musculus [23] and with Mus musculus [21] was “Activity” in each case.

As to `Cc1ccc(NC(=O)c2ccc(N)cc2)cc1C`, the Toxicity result with Mus musculus [15] and in the data set on Mus musculus [12] was “Activity” in each case. In data set [26], this compound returned a TD50 of 194 mg/kg. In addition, the values for the selectivity ratio in data set [2] and in data set [4] were 4.59 and 2.4, respectively. The 50% effect level in the data set listed under Mus musculus [27] (ED50) was put at a dose of 42.3 mg/kg.

Regarding `Cc1ccc(NC(=O)c2ccc(N)cc2)c(C)c1`, the Activity result with Mus musculus [28], in the data set on Mus musculus [29], in the data set with Mus musculus [30] and in the data set with Mus musculus [31] was “No activity” in each case. For the same compound, the Toxicity entry with Mus musculus [8] and in the data set on Mus musculus [10] was “No activity” each time.

Regarding `Cc1cccc(C(C)C)c1NC(=O)c1ccc(N)cc1`, the selectivity ratio in [2] was greater than 17.4. In addition, it took a dose of 86.1 mg/kg to reach the 50% effect level in the data set filed under Mus musculus [32] (ED50). Further, the TD50 in [33] was greater than 1500 mg/kg. For the same compound, the Toxicity entry in the data set with Mus musculus [16] is listed as “No activity”.

As for `Cc1ccc(C)c(NC(=O)c2ccc(N)cc2)c1`, the Toxicity result with Mus musculus [16] and with Mus musculus [10] was “No activity” each time.

Regarding `Cc1cccc(C)c1NC(=O)c1ccc(N)cc1` [AMELTOLIDE], the Toxicity result in the data set with Mus musculus [19] and in the data set on Mus musculus [21] was “Activity” each time. Besides, it took a dose of 2.6 mg/kg to reach the 50% effect level in the data set filed under Mus musculus [34] (ED50).

One may read the TD50 as the 50% point of the dose-response relation for the toxic effect studied. A lower TD50 goes with harm at a small dose. One may read the ED50 as the midpoint of the dose-response relation.
